Test results from PubChem BioAssay AID504338 (NMMLSC, 2011).
“And” between values parts separate entries of the source, which are not always exact repeats. Identical values can stand only once. Unmarked numbers belong to inactive results. The source made the active and inactive calls.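 Rule for the calls: active = GFP response vs DMSO above 150% with enough events counted; inconclusive = fewer than 70 events counted for a yeast strain; inactive = the rest.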

Assay: yeast TOR reporter LAP4-GFP retest – cell-based, third cherry pick, flow cytometry, confirmation (AID 504338);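 note: ratio to plate DMSO wells so 100% equals DMSO level rather than 0%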
Details: S. cerevisiae LAP4-GFP strain, 3 h, at 10 µM, active compounds read high
How it was run: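 System: Saccharomyces cerevisiae strain expressing LAP4-GFP fusion protein. Quantity: cells at 0.2 OD600. Medium: synthetic complete medium. Read-out basis: median GFP fluorescence as percent of plate DMSO-well average. Signal: high-throughput flow cytometry of GFP, single-cell scatter gate. Schedule: 3 h treatment, 30 °C. Dosing: single compound dose, 10 µM final.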
With `Nc1[nH]c(=O)nc(Nc2ccccc2)c1N=O` the GFP response vs DMSO was 104%. `CSc1ccccc1OCc1cc(C(=O)N2CCN(C)C(c3ccccc3)C2)no1` (centres undefined) gave a GFP response vs DMSO of 107%. `CC(=O)Nn1cnc2c(c1=O)C1(CCCC1)Cc1ccccc1-2` gave a GFP response vs DMSO of 103%. `Nc1cc(C(=O)O)c(N)c2c1C(=O)c1ccccc1C2=O` showed a GFP response vs DMSO of 106%. `OCc1ccnc2c(O)cccc12` showed a GFP response vs DMSO of 101%. Compound `CCCOCc1ccc(O)c2ncccc12` has a GFP response vs DMSO of 104%. For `CSc1nc(S(C)(=O)=O)nc2[nH]c(=O)[nH]c12`, the GFP response vs DMSO was 104%. `C=CCNc1nc(N)c([N+](=O)[O-])c(Nc2cccc(Cl)c2)n1` gave a GFP response vs DMSO of 104%. In the case of `O=C(O)CCS(=O)(=O)c1nc(-c2cccs2)cc(C(F)(F)F)n1`, the GFP response vs DMSO is reported as 115%. In the case of `O=C(N/N=C/c1ccccc1O)c1cccc2ccccc12`, the GFP response vs DMSO is reported as 110%. `COc1ccccc1Nc1nc(NCCCN(C)C)nc(N)c1[N+](=O)[O-]` gave a GFP response vs DMSO of 103%. With `Oc1c(I)cc(Cl)c2cccnc12` the GFP response vs DMSO was 192% (active). For `O=C(Nc1ccccc1Cl)ON=C1c2ccccc2-c2ccccc21`, the GFP response vs DMSO was 108%. In the case of `CC1=NNC(=O)/C1=C\c1cn(-c2ccccc2)nc1-c1ccc(F)cc1`, the GFP response vs DMSO is reported as 179% (active). Compound `O=C(N/N=C/c1ccccc1)c1cccc2ccccc12` has a GFP response vs DMSO of 103%. `Cc1ccc(C)c(Nc2ncnc(N)c2[N+](=O)[O-])c1` gave a GFP response vs DMSO of 107%. Compound `Nc1ccc(O)c2c1C(=O)c1ccccc1C2=O` has a GFP response vs DMSO of 98.6%. Work on `Cc1nc(Nc2ccc(Br)cc2Br)c([N+](=O)[O-])c(=O)[nH]1` yielded a GFP response vs DMSO of 106%. In the case of `C=CCNc1nc(N)c([N+](=O)[O-])c(Nc2ccccc2OC)n1`, the GFP response vs DMSO is reported as 100%. For `CC(=O)CC(=O)Nc1ccc(C(N)=O)cc1`, the GFP response vs DMSO was 101%. `Cc1ccc(Nc2nc(N)[nH]c(=O)c2N=O)cc1` showed a GFP response vs DMSO of 104%. In the case of `COc1ccccc1-c1cc(C(F)(F)F)nc(S(=O)(=O)CCCC(=O)NC(C)C)n1`, the GFP response vs DMSO is reported as 101% and 104%. For `O=C(O)CCCCCNc1ncnc2ccc(Br)cc12`, the GFP response vs DMSO was 104%. In the case of `Cc1ccc(NC(=O)O/N=C2\CCCCC2c2ccc([N+](=O)[O-])cc2[N+](=O)[O-])cc1` (centres undefined), the GFP response vs DMSO is reported as 103%. Work on `CC(=O)Nn1cnc2c(c1=O)C1(CCCCC1)Cc1ccccc1-2` yielded a GFP response vs DMSO of 106%. `C=CCNc1ncnc2ccc(Br)cc12` gave a GFP response vs DMSO of 106%. In the case of `CCOC(=O)CS(=O)(=O)c1nc(-c2ccccc2)cc(C(F)(F)F)n1`, the GFP response vs DMSO is reported as 182% (active). Compound `COCCNc1nc(N)c([N+](=O)[O-])c(Nc2ccc(F)cc2)n1` has a GFP response vs DMSO of 106%. For `O=C(Nc1ccc(-c2nc3ccccc3o2)cc1)c1cccnc1`, the GFP response vs DMSO was 117%. In the case of `CS(=O)(=O)Oc1ccc(Br)c2cccnc12`, the GFP response vs DMSO is reported as 104%. `CCN(CC)C(=O)Oc1cc(=O)n(C)c2ccccc12` gave a GFP response vs DMSO of 101%. Compound `CC(=O)C(Cl)C(=O)Nc1ccccc1` (centres undefined) has a GFP response vs DMSO of 124%. Compound `C[n+]1cccc2c(Br)ccc([O-])c21` has a GFP response vs DMSO of 104%. `COCCCNc1nc(N)c([N+](=O)[O-])c(Nc2ccccc2OC)n1` gave a GFP response vs DMSO of 106%. `Cc1nc(Nc2ccc(Cl)cc2)c(C#N)c(=O)[nH]1` gave a GFP response vs DMSO of 107%. `NC(=O)COc1cccc2cccnc12` gave a GFP response vs DMSO of 103%. Compound `CC(=O)Nc1ccc(-c2nc3ccccc3o2)cc1` has a GFP response vs DMSO of 108%. `COc1cccc(OCc2cc(C(=O)N3CCN(C)C(c4ccccc4)C3)no2)c1` (centres undefined) gave a GFP response vs DMSO of 106%. In the case of `COc1cccc(N/C=C/C(=O)c2ccc(C)cc2)c1`, the GFP response vs DMSO is reported as 115%.
